As usually defined, the clearance is the volume of plasma or blood freed of the substance per unit of time. The low end stands for a low capacity for elimination, the high end for a high capacity for elimination. A word on the AUC: it is concentration integrated over time. Read a low AUC as less exposure. The term Cmax denotes the highest concentration seen after dosing. What is called half-life is the time needed for the level to fall by half in the phase considered.

Data set [1] in a line: Clearance in rat at 1 mg/kg, iv. The class given is ADME, organism-based. Further details: dose 1 mg/kg, route intravenous. The note with it: in vivo. The procedure, abridged: (§1)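 Male Sprague Dawley rats and male beagle dogs were dosed IV at 1 mg/kg or orally at 5 mg/kg. Plasma concentration–time profiles were followed. Each time point is the mean from three separate animals.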

Data set [2] is described as follows: AUC in rat at 5 mg/kg, po. Type of data set: ADME, organism-based. On the set-up: dose 5 mg/kg, route oral. The note with it: plasma. In outline: as §1
A short description of data set [3]: Cmax in rat at 5 mg/kg, po. Type of data set: ADME, organism-based. Further details: dose 5 mg/kg, route oral. As to conditions: in vivo. The procedure, abridged:
as §1

Data set [4] in a line: Volume of distribution at steady state in rat at 1 mg/kg, iv. The class given is ADME, organism-based. The note with it: in vivo, read-out: Vdss. On the set-up: dose 1 mg/kg, route intravenous. The procedure, abridged: as §1
Data set [5] is described as follows: Oral bioavailability in rat at 5 mg/kg. The class given is ADME, organism-based. As to conditions: in vivo. The procedure, abridged:
as §1

Data set [6] is described as follows: Half life in rat at 1 mg/kg, iv. Type of data set: ADME, organism-based. Further details: dose 1 mg/kg, route intravenous. The note with it: in vivo. In outline: as §1
Data set [7] can be described thus: Clearance in dog at 1 mg/kg, iv. Type of data set: ADME, organism-based, Canis lupus familiaris. Further details: dose 1 mg/kg, route intravenous. As to conditions: in vivo. The procedure, abridged: as §1
The nature of data set [8]: AUC in dog at 5 mg/kg, po. The note with it: plasma. On the set-up: dose 5 mg/kg, route oral. The class given is ADME, organism-based, Canis lupus familiaris. In outline: as §1
Data set [9] in a line: Oral bioavailability in dog at 5 mg/kg. The class given is ADME, organism-based, Canis lupus familiaris. The note with it: in vivo. The procedure, abridged:
as §1

The nature of data set [10]: Cmax in dog at 5 mg/kg, po. The class given is ADME, organism-based, Canis lupus familiaris. Further details: dose 5 mg/kg, route oral. The note with it: in vivo. The procedure, abridged: as §1
A short description of data set [11]: Half life in dog at 1 mg/kg, iv. The class given is ADME, organism-based, Canis lupus familiaris. The note with it: in vivo. Further details: dose 1 mg/kg, route intravenous. The procedure, abridged: as §1
Data set [12] is described as follows: Volume of distribution at steady state in dog at 1 mg/kg, iv. The class given is ADME, organism-based, Canis lupus familiaris. On the set-up: dose 1 mg/kg, route intravenous. The note with it: in vivo, read-out: Vdss. In outline: as §1

In turn, `CC(C)CN1CCC([S@](=O)c2ccc(CNC(=O)c3cc4ccncc4o3)cc2)CC1` had a clearance in [1] of 225 mL/min/kg. For the same molecule, the AUC in [2] was 0.27 µM·h. This molecule also yielded a Cmax in [3] of 70 nM. Moreover, the Vd in data set [4] was found to be 17 L/kg. For the same molecule, the bioavailability in [5] was determined as 31%. Further, in [6], the half-life is 0.93 h.

`O=C(NCc1ccc(S(=O)(=O)c2cc(F)cc(F)c2)cn1)c1cc2ccncc2o1`: the results for the clearance in data set [1] and in data set [7] were 40 mL/min/kg and 6.7 mL/min/kg, respectively. Also, the values for the AUC in [2] and in [8] were 3.3 µM·h and 33 µM·h, respectively. For the same molecule, the peak concentration (Cmax) is 1000 nM in [3] and 4700 nM in data set [10]. Also, the Vd stood at 2 L/kg in data set [4] and 1.6 L/kg in [12]. For the same molecule, the bioavailability in [9] was 115%; in data set [5], 61%. The figures for the half-life in data set [11] and in data set [6] were 4.7 h and 1 h, respectively.

In turn, `O=C(NCc1ccc([S@@](=O)c2cc(F)cc(F)c2)cn1)c1cc2ccncc2o1` showed a clearance in data set [1] of 105 mL/min/kg. Moreover, in [2], the AUC was 1.2 µM·h. The molecule further displayed a Cmax in data set [3] of 1000 nM. For the same molecule, in [4], the Vd was 3 L/kg. The bioavailability in data set [5] is 62%. In data set [6], this molecule showed a half-life of 0.6 h.

`CC(C)n1cc(S(=O)(=O)c2ccc(CNC(=O)c3cc4ccncc4o3)nc2)cn1`: the figures for the clearance in data set [1] and in [7] were 55 mL/min/kg and 9.8 mL/min/kg, respectively. Also, the values for the AUC in data set [2] and in data set [8] were 3 µM·h and 28 µM·h, respectively. Also, the values for the Cmax in data set [3] and in [10] were 1500 nM and 8600 nM, respectively. Moreover, the Vd amounted to 3.2 L/kg in [4] and 1 L/kg in data set [12]. The results for the bioavailability in data set [9] and in data set [5] were 141% and 74%, respectively. For the same molecule, the figures for the half-life in data set [11] and in data set [6] were 1.5 h and 2.3 h, respectively.

For the origin of these results see ChEMBL document CHEMBL3393056, “Identification of nicotinamide phosphoribosyltransferase (NAMPT) inhibitors with no evidence of CYP3A4 time-dependent inhibition and improved aqueous solubility” (Bioorg Med Chem Lett, 2015).
